Converted amounts (≈) assume the structure as drawn. The source made the active and inactive calls. The calls are words filed in the database; no cut-off is given here.
Columns and labels:
Rattus norvegicus [1] = experiment: Inhibition of ethanol induced gastric lesions in the rat following p.o. administration; No effect.; type: functional, organism-based; settings: Stomach
Outline: (§1)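 Male Sprague-Dawley rats (200–300 g) were fasted 24 h and dosed orally at 2 mL/kg, 30 min before 1 mL of 100% ethanol per rat. Animals were killed 1 h later, and stomachs were formalin-fixed, opened along the greater curvature and examined for lesions. ED50 is the dose giving 50% lesion inhibition versus control, derived by linear regression from three dose groups of eight rats each.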

Rattus norvegicus [2] = experiment: Dose that reduces mean blood pressure by 15 mmHg (peak effect) in rat administered intravenously; type: functional
Outline: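 Male Wistar rats (200–300 g) were anesthetized with urethane. Compound was given iv via the femoral vein, and blood pressure was recorded by transducer through a femoral artery catheter. MBP15 is the dose lowering mean blood pressure by 15 mmHg at peak effect, derived by linear regression from three dose groups of five or six animals (mean ± SEM).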

Rattus norvegicus [3] = species on record: Rattus norvegicus; experiment: Antiaggregatory activity is expressed as dose that inhibit rat platelet aggregation induced by collagen by 50% of that of the control; type: functional
Outline: (§2)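 Male Wistar rats (250–350 g) under ether anesthesia were bled from the abdominal aorta into 0.1 volume 3.13% sodium citrate. Aggregation was induced by collagen (final 5 μg/mL) and read in an aggregometer at 37 °C with stirring. The IC50 is the concentration inhibiting aggregation by 50% versus control, derived by linear regression from three dose groups of five or six animals (mean ± SEM).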

Rattus norvegicus [4] = experiment: Inhibition of ethanol induced gastric lesions in the rat following p.o. administration.; type: functional; settings: Stomach, po; outline: as §1
Rattus norvegicus [5] = species on record: Rattus norvegicus; experiment: Relative potency for hypotension; type: functional
Rattus norvegicus [6] = species on record: Rattus norvegicus; experiment: Antiaggregatory activity is expressed as dose that inhibit rat platelet aggregation induced by collagen by 50% of that of the control; No effect; type: functional; outline: as §2
Rattus norvegicus [7] = species on record: Rattus norvegicus; experiment: Relative potency for organ protection; type: functional
Outline: (§3)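 Relative potencies were calculated against PGE2 from the rat oral ED50 for ethanol-induced gastric lesions and the iv MBP15 hypotension dose. The ratio is organ-protective relative potency divided by hypotensive relative potency, with PGE2 set to 1.0.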

Rattus norvegicus [8] = species on record: Rattus norvegicus; experiment: Relative potency for antiaggregation; type: functional
Outline: (§4)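 Antiaggregation relative potency was calculated against PGI2 from the IC50 for collagen-induced (5 μg/mL) aggregation of citrated rat blood, measured at 37 °C.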

Rattus norvegicus [9] = experiment: Organ-protective activity is expressed as dose that inhibits 50 percent of ethanol-induced gastric lesions of control orally in rat; No effect; type: functional, organism-based; settings: Stomach; outline: as §1
Rattus norvegicus [10] = species on record: Rattus norvegicus; experiment: Relative potency for hypotension in rats; type: functional
[11] = Ratio of relative potencies of organ protection/ hypotension to that of PGE-2 in rats; type: functional; outline: as §3
Rattus norvegicus [12] = species on record: Rattus norvegicus; experiment: Relative potency for organ protection in rats; type: functional; outline: as §3
[13] = Ratio of relative potencies of antiaggregation/ hypotension to that of PGI-2 Na in rats
Rattus norvegicus [14] = species on record: Rattus norvegicus; experiment: Relative potency for antiaggregation in rats; type: functional; outline: as §4

SMILES | IC50 (Rattus norvegicus [3]) [µg/mL] | Dose lowering mean blood pressure by 15 mmHg (Rattus norvegicus [2]) [mg/kg] | ED50 (Rattus norvegicus [4]) [mg/kg] | other results
O=C(O)CCC/C=C1\CC2C[C@@H](O)[C@H](CC[C@@H](O)C3Cc4ccccc4C3)C2C1 (some centres not stated) | 0.0764 (≈ 0.192 µM) | 0.035 |  | ED50 (Rattus norvegicus [1]): No effect
O=C(O)CCC/C=C1\CC2C[C@@H](O)[C@H](/C=C/[C@@H](O)C3Cc4ccc(Cl)cc4C3)C2C1 (some centres not stated) | 0.407 (≈ 0.945 µM) | >0.1 | > 0.3 | 
O=C(O)CCC/C=C1\CC2C[C@@H](O)[C@H](/C=C/[C@@H](O)c3ccc4c(c3)OCO4)C2C1 (some centres not stated) | > 1 | >0.1 |  | ED50 (Rattus norvegicus [1]): No effect
CCCCC[C@H](O)/C=C/[C@H]1[C@H](O)CC(=O)[C@@H]1C/C=C\CCCC(=O)O [DINOPROSTONE] |  | 0.0012 | 0.0341 | Relative potency (Rattus norvegicus [5]): 1; IC50 (Rattus norvegicus [6]): Not Active; Relative potency (Rattus norvegicus [7]): 1
Cc1ccc2c(c1)OCC([C@H](O)/C=C/[C@@H]1C3C/C(=C/CCCC(=O)O)CC3C[C@H]1O)O2 (some centres not stated) | 0.647 (≈ 1.51 µM) | 0.013 | 0.11 | 
O=C(O)CCC/C=C1\CC2C[C@@H](O)[C@H](/C=C/[C@@H](O)C3COC4CCCCC4O3)C2C1 (some centres not stated) | > 1 | 0.0135 | 0.256 | 
CCCCC[C@H](O)/C=C/[C@@H]1[C@H]2C/C(=C/CCCC(=O)[O-])O[C@H]2C[C@H]1O.[Na+] [EPOPROSTENOL SODIUM] | 0.0034 | 0.0003 |  | Relative potency (Rattus norvegicus [8]): 1; Relative potency (Rattus norvegicus [5]): 1; ED50 (Rattus norvegicus [9]): inactive
O=C(O)CCC/C=C1\CC2C[C@@H](O)[C@H](/C=C/[C@@H](O)C3Cc4ccc([N+](=O)[O-])cc4C3)C2C1 (some centres not stated) | 0.15 (≈ 0.34 µM) | 0.0085 | 0.14 | 
CC(C)c1cccc2c(CC[C@H](O)/C=C/[C@@H]3C4C/C(=C/CCCC(=O)O)CC4C[C@H]3O)ccc-2c1 (some centres not stated) | > 1 | >0.1 |  | ED50 (Rattus norvegicus [1]): No effect
O=C(O)CCC/C=C1\CC2C[C@@H](O)[C@H](C#C[C@@H](O)C3Cc4ccccc4C3)C2C1 (some centres not stated) | 0.0082 (≈ 0.0208 µM) | 0.0013 | 0.0017 | Relative potency (Rattus norvegicus [8]): 0.42; Relative potency (Rattus norvegicus [10]): 0.9; Ratio [11]: 21.8; Ratio [13]: 1.8; Relative potency (Rattus norvegicus [12]): 20.1
O=C(O)CCC/C=C1\CC2C[C@@H](O)[C@H](/C=C/[C@@H](O)c3ccc4c(c3)OCCO4)C2C1 (some centres not stated) | > 1 | >0.1 | > 0.3 | 
COc1ccc2c(c1)OCC([C@H](O)/C=C/[C@@H]1C3C/C(=C/CCCC(=O)O)CC3C[C@H]1O)O2 (some centres not stated) | 0.355 (≈ 0.799 µM) | 0.0035 | 0.0021 | Relative potency (Rattus norvegicus [10]): 0.3; Ratio [11]: 47.6; Relative potency (Rattus norvegicus [12]): 16.2
O=C(O)COCCC1=C[C@H]2C[C@@H](O)[C@H](/C=C/[C@@H](O)C3COc4ccccc4O3)C2C1 (some centres not stated) | 0.0531 (≈ 0.128 µM) | 0.0017 | 0.0085 | 

The next lines start with results.

IC50 (Rattus norvegicus [3]) [µg/mL] | SMILES | Dose lowering mean blood pressure by 15 mmHg (Rattus norvegicus [2]) [mg/kg] | ED50 (Rattus norvegicus [4]) [mg/kg] | other results
> 1 | O=C(O)CCC/C=C1\CC2C[C@@H](O)[C@H](/C=C/[C@@H](O)C3CCc4ccccc43)C2C1 (some centres not stated) | >0.1 |  | ED50 (Rattus norvegicus [1]): No effect
0.0302 (≈ 0.0736 µM) | CC1([C@H](O)/C=C/[C@@H]2C3C/C(=C/CCCC(=O)O)CC3C[C@H]2O)Cc2ccccc2C1 (some centres not stated) | 0.0053 | 0.0452 | 
0.118 (≈ 0.286 µM) | CC1([C@H](O)/C=C/[C@@H]2C3C/C(=C/COCC(=O)O)CC3C[C@H]2O)Cc2ccccc2C1 (some centres not stated) | 0.0076 | 0.0397 | 
0.0692 (≈ 0.168 µM) | CC1([C@H](O)/C=C/[C@@H]2C3CC(CCOCC(=O)O)=C[C@H]3C[C@H]2O)Cc2ccccc2C1 (some centres not stated) | 0.002 | 0.006 | 
0.324 (≈ 0.755 µM) | O=C(O)CCC/C=C1\CC2C[C@@H](O)[C@H](/C=C/[C@@H](O)CC3COc4ccccc4O3)C2C1 (some centres not stated) | 0.044 | > 0.3 | 
0.324 (≈ 0.781 µM) | O=C(O)CCC/C=C1\CC2C[C@@H](O)[C@H](/C=C/[C@@H](O)C3COc4ccccc4O3)C2C1 (some centres not stated) | 0.002 | 0.0045 | Relative potency (Rattus norvegicus [10]): 0.6; Ratio [11]: 12.7; Relative potency (Rattus norvegicus [12]): 7.6
0.0537 (≈ 0.136 µM) | NC(=O)CCC/C=C1\CC2C[C@@H](O)[C@H](/C=C/[C@@H](O)C3Cc4ccccc4C3)C2C1 (some centres not stated) | 0.0977 | 0.113 | 
0.582 (≈ 1.4 µM) | O=C(O)COC/C=C1\CC2C[C@@H](O)[C@H](/C=C/[C@@H](O)C3COc4ccccc4O3)C2C1 (some centres not stated) | 0.0025 | 0.113 | 
> 1 | OCCCC/C=C1\CC2C[C@@H](O)[C@H](/C=C/[C@@H](O)C3Cc4ccccc4C3)C2C1 (some centres not stated) | >0.1 | 0.0536 | 
> 1 | COc1ccc2c(c1)OCC([C@H](O)/C=C/[C@@H]1C3C/C(=C/COCC(=O)O)CC3C[C@H]1O)O2 (some centres not stated) | 0.0062 |  | ED50 (Rattus norvegicus [1]): No effect
0.221 (≈ 0.516 µM) | CC1([C@H](O)/C=C/[C@@H]2C3C/C(=C/CCCC(=O)O)CC3C[C@H]2O)COc2ccccc2O1 (some centres not stated) | 0.0036 | 0.0142 | 
> 1 | O=C(O)CCC/C=C1\CC2C[C@@H](O)[C@H](/C=C/[C@@H](O)c3ccc4c(c3)CCC4)C2C1 (some centres not stated) | >0.1 |  | ED50 (Rattus norvegicus [1]): No effect
0.0567 (≈ 0.142 µM) | O=C(O)COCCC1=C[C@H]2C[C@@H](O)[C@H](/C=C/[C@@H](O)C3Cc4ccccc4C3)C2C1 (some centres not stated) | 0.0022 | 0.0274 | 
0.0204 (≈ 0.0514 µM) | O=C(O)CCC/C=C1\CC2C[C@@H](O)[C@H](/C=C/[C@@H](O)C3Cc4ccccc4C3)C2C1 (some centres not stated) | 0.0043 | 0.0562 | Relative potency (Rattus norvegicus [10]): 0.07; Relative potency (Rattus norvegicus [14]): 0.17; Ratio [13]: 2.4
0.0153 (≈ 0.0384 µM) | O=C(O)COC/C=C1\CC2C[C@@H](O)[C@H](/C=C/[C@@H](O)C3Cc4ccccc4C3)C2C1 (some centres not stated) | 0.0038 | 0.0675 | Relative potency (Rattus norvegicus [10]): 0.08; Relative potency (Rattus norvegicus [14]): 0.23
0.0705 (≈ 0.165 µM) | COc1ccc2c(c1)CC([C@H](O)/C=C/[C@@H]1C3C/C(=C/CCCC(=O)O)CC3C[C@H]1O)C2 (some centres not stated) | 0.006 | 0.0143 | 

Source: ChEMBL document CHEMBL1124572, “Synthesis and biological activity of novel carbacyclins having bicyclic substituents on the omega-chain” (J Med Chem, 1989)
